For assay [1], the target named is T1, Androgen receptor (Homo sapiens) (UniProt P10275).
T1 sequence (whole entry): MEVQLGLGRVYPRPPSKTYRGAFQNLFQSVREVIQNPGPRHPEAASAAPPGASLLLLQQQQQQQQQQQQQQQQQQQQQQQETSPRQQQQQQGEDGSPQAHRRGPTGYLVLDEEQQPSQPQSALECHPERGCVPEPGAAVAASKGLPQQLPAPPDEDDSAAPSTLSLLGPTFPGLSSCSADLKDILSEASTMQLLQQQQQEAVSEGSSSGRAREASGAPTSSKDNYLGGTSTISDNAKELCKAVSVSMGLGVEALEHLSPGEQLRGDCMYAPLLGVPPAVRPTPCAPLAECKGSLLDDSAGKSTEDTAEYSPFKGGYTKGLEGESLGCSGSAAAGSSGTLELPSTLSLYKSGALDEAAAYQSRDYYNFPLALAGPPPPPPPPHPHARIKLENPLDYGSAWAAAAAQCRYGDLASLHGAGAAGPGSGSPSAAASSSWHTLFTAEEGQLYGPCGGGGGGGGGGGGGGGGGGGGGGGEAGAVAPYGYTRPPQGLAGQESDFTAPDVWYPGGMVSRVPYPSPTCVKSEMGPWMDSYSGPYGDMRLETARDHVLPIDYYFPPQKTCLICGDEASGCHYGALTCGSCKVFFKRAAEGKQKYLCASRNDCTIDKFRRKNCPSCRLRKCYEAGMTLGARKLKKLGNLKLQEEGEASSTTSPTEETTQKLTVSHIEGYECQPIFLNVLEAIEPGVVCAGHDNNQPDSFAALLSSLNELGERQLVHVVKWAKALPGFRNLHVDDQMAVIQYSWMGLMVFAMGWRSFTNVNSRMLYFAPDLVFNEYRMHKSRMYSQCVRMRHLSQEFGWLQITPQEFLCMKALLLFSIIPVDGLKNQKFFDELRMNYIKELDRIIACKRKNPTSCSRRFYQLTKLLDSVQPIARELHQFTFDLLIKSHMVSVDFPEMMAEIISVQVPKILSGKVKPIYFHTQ
In words: Agonist activity at wild type human androgen receptor expressed in COS-1 cells co-transfected with pSG5 assessed as effect on testosterone induced luciferase activity at 10 uM after 18 hrs relative untreated control. The class given is functional, cell-based.

Assay [2] concerns the target Luciferin 4-monooxygenase (Photinus pyralis) (UniProt P08659). In words: Inhibition of Photinus pyralis recombinant luciferase at 10 uM incubated for 20 mins. The procedure, abridged:
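Purified firefly luciferase diluted to 0.1 μg/mL in 1x Reporter Lysis Buffer, with compound added from ethanol stocks (10⁻³–10⁻⁷ mol/L dilutions) in triplicate. Incubated 20 min at rt, then luciferase substrate added and luminescence read. Blank (lysis buffer) and ethanol-vehicle controls were included.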

Another assay concerns the target T2, Androgen receptor (Homo sapiens, UniProt P10275).
T2 sequence (P10275 whole entry): T1 sequence (whole entry)
The assay is described as follows: Displacement of [3H]R1881 from wild type human androgen receptor expressed in COS-1 cells co-transfected with pSG5 after 2 hrs by scintillation assay. On the technique in general: Displacement assays read how much labelled ligand stays bound in the presence of the test substance.

In assay [3] the target is T1, Androgen receptor (Homo sapiens). The assay is described as follows: Potency index, ratio of RBA of (R)-bicalutamide to RBA of compound for human androgen receptor.
Assay [4] shares this target. In words: Potency index, ratio of RBA of hydroxyflutamide to RBA of compound for human androgen receptor.
For assay [5], the system named is T3, Androgen receptor (Homo sapiens), P10275 [W742L].
T3 sequence (whole entry): T1 sequence (whole entry) with W742L
The assay is described as follows: Antagonist activity at human Androgen receptor W741L mutant expressed in COS-1 cells co-transfected with pSG5 assessed as reduction in testosterone induced luciferase activity at 10 uM after 18 hrs relative untreated control. Format: functional, cell-based. The procedure, abridged:
(§1)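 COS-1 cells were grown in DMEM with dextran-charcoal-treated FBS (2.5% during transfection). They were transfected for 24 h with pSG5-hART877A or pSG5-hARW741L, plus the pProbasin(−285/+32)-Luc reporter and a pCMVβ control.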

Assay [6] deals with Androgen receptor (Homo sapiens), P10275 [T878A]. The assay is described as follows: Antagonist activity at human Androgen receptor T877A mutant expressed in COS-1 cells co-transfected with pSG5 assessed as reduction in testosterone induced luciferase activity at 10 uM after 18 hrs relative untreated control. Format: functional, cell-based. The procedure, abridged:
as §1

The target in assay [7] is T1, Androgen receptor (Homo sapiens). The assay is described as follows: Agonist activity at wild type human androgen receptor expressed in COS-1 cells co-transfected with pSG5 assessed as effect on testosterone induced luciferase activity at 1 nM to 10 uM after 18 hrs relative untreated control. Format: functional, cell-based. The method in brief: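 COS-1 cells were seeded in DMEM with 10% dextran-charcoal-treated FBS. After switching to 2.5% FBS, they were transfected for 24 h with pSG5-hAR, the pProbasin(−285/+32)-Luc reporter and a pCMVβ internal control. […] Luciferase was normalized to β-galactosidase and protein.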

Residue numbers refer to the chain shown, from its start. Active and inactive are the calls of the source.

Luciferin 4-monooxygenase (Photinus pyralis), sequence (P08659 whole entry): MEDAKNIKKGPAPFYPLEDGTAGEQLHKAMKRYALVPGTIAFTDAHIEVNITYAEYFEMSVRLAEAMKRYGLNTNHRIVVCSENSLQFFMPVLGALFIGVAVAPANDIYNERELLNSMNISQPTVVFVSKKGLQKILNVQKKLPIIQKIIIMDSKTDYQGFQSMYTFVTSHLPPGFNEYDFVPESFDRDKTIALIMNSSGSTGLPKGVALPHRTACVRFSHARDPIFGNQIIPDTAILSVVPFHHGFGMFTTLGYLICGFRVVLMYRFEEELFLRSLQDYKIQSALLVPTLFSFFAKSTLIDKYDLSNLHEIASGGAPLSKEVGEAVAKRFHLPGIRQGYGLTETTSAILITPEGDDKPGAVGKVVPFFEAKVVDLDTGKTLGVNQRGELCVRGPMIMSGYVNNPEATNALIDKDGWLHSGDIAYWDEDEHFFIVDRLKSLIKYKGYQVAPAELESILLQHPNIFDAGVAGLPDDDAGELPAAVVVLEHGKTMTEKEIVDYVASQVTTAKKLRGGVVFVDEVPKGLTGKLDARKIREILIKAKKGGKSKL
Androgen receptor (Homo sapiens), P10275 [T878A], sequence (P10275 whole entry T878A): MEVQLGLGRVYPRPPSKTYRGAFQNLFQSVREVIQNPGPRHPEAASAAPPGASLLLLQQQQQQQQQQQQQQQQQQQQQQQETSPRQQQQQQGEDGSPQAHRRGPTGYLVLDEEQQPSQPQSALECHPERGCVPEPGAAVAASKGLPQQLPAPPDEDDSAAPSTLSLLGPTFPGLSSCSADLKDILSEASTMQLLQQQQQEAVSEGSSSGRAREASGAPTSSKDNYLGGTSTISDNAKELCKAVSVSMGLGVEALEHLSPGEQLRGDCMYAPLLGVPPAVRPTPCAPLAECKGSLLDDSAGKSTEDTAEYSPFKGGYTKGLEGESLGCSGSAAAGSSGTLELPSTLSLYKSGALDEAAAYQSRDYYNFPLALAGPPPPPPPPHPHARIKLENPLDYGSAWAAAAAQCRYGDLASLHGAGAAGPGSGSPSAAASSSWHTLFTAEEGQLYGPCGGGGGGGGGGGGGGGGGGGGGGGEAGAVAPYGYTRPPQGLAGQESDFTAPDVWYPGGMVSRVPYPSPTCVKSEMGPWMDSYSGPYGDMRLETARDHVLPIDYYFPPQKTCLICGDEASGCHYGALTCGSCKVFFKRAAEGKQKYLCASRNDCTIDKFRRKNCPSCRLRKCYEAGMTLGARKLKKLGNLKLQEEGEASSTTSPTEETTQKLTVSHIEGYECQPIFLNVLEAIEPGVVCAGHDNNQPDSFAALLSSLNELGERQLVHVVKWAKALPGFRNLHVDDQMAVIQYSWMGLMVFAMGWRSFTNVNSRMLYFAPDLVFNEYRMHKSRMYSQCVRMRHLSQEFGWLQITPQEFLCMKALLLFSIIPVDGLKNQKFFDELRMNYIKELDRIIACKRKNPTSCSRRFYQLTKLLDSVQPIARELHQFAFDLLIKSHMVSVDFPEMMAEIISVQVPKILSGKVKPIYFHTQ

With `O=[N+]([O-])c1ccc(C2=NO[C@@H]3CCC[C@H]23)cc1C(F)(F)F`, the outcome in assay [1] was inactive. Further, in assay [2], the inhibition entry is “inactive”. This compound also gave an IC50 on Androgen receptor of 302 nM.
As to `O=[N+]([O-])c1ccc(C2=NO[C@@H]3CCCC[C@H]23)c(C(F)(F)F)c1`, the result in assay [1] was inactive. Also, the inhibition entry in assay [2] was “inactive”. The compound further had an IC50 at Androgen receptor of 129 nM.
`O=[N+]([O-])c1ccc(C2=NO[C@H]3CCCC[C@@H]23)c(C(F)(F)F)c1`: the outcome in assay [1] was inactive. The inhibition entry in assay [2] is “inactive”. Besides, at Androgen receptor, the IC50 is 263 nM.
As for `N#Cc1ccc(C2=NO[C@H]3CCC[C@@H]23)cc1C(F)(F)F`, the result in assay [1] was inactive. Further, the inhibition result in assay [2] was “inactive”. Further, on Androgen receptor, the half-maximal inhibitory concentration (IC50) is 617 nM.
In the case of `N#Cc1ccc(C2=NO[C@@H]3CCC[C@H]23)cc1C(F)(F)F`, in assay [1], the result was inactive. In assay [2], the inhibition result is “inactive”. Besides, the IC50 on Androgen receptor is 224 nM.
As to `O=[N+]([O-])c1ccc(C2=NO[C@H]3CCC[C@@H]23)cc1C(F)(F)F`, in assay [1], the result was inactive. In assay [2], the inhibition result was “inactive”. Also, the IC50 at Androgen receptor was 2510 nM.
For the compound `O=[N+]([O-])c1ccc(C2=NOC3CCCCCC23)cc1C(F)(F)F` (racemic), in assay [1], the result was inactive. Besides, in assay [2], the inhibition result is “inactive”. At Androgen receptor, this compound gave an IC50 of 105 nM.
With `Fc1ccc(C2=NOC3CCCCCC23)cc1C(F)(F)F` (racemic), the outcome in assay [1] was inactive. For the same compound, the inhibition result in assay [2] is “inactive”. The compound also showed a half-maximal inhibitory concentration (IC50) on Androgen receptor of 11000 nM.
With `N#Cc1ccc(C2=NOC3CCCCCCC23)cc1C(F)(F)F` (racemic), the result in assay [1] was inactive. Further, the inhibition entry in assay [2] was “inactive”. Also, the IC50 on Androgen receptor was 295 nM.
Regarding `O=[N+]([O-])c1ccc(C2=NOC3CCCCCCC23)cc1C(F)(F)F` (racemic), in assay [1], the result was inactive. The inhibition entry in assay [2] is “inactive”. On Androgen receptor, this compound showed an IC50 of 708 nM.
With `N#Cc1ccc(C2=NOC3CCCCCC23)cc1C(F)(F)F` (racemic), the result in assay [1] was inactive. For the same compound, the inhibition entry in assay [2] is “inactive”. Also, the IC50 on Androgen receptor is 43.7 nM.
In the case of `O=[N+]([O-])c1ccc(C2=NOC3CCCC23)c(C(F)(F)F)c1` (racemic), the result in assay [1] was inactive. Further, the inhibition entry in assay [2] is “inactive”. Moreover, the concentration for half-maximal inhibition (IC50) at Androgen receptor is 269 nM.
Regarding `Fc1ccc(C2=NOC3CCCC23)cc1C(F)(F)F` (racemic), the outcome in assay [1] was inactive. The inhibition entry in assay [2] is “inactive”. For the same compound, the half-inhibitory concentration (IC50) on Androgen receptor was 1480 nM.
For `N#Cc1ccc(C2=NOC3CCCCC23)cc1C(F)(F)F` (racemic), the Ratio came out at 4 in assay [3] and 8 in assay [4]. Moreover, the result in assay [5] and in assay [6] was Active. Also, the outcome in assay [7] and in assay [1] was inactive. For the same compound, in assay [2], the inhibition result is “inactive”. The compound further showed an IC50 at Androgen receptor of 27.5 nM.
Regarding `O=[N+]([O-])c1ccc(C2=NOC3CCCCC23)cc1C(F)(F)F` (racemic), the result in assay [5] and in assay [6] was Active. Besides, the result in assay [7] and in assay [1] was inactive. In assay [2], the inhibition result was “inactive”. Further, the concentration for half-maximal inhibition (IC50) on Androgen receptor is 120 nM.
As for `Fc1ccc(C2=NOC3CCCCC23)cc1C(F)(F)F` (racemic), the result in assay [1] was inactive. Moreover, the inhibition entry in assay [2] is “inactive”. The compound further showed an IC50 at Androgen receptor of 1100 nM.
With `N#Cc1ccc(C2=NOC3CCCC23)c(C(F)(F)F)c1` (racemic), in assay [1], the result was inactive. The inhibition entry in assay [2] is “inactive”. Moreover, the half-maximal inhibitory concentration (IC50) on Androgen receptor was 447 nM.

Broadly, the IC50 is the concentration at which inhibition is half-maximal. The low end stands for inhibition by little substance, the high end for a need for much substance.
